Laboratory results published in PubChem BioAssay AID624109 (Broad Institute, 2012).
Results filed as inconclusive are left out.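 Rule for the calls: active = curve reaches the -35% threshold at a concentration no more than twice the top valid dose, in duplicate at both wavelengths; inconclusive = no clear call, values can overlap the other calls; inactive = the rest, including effects opposite to the expected decrease.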

Experiment: inhibition of P. aeruginosa growth with EDDHA – absorbance 405 nm, dry powder, set 6, dose response (AID 624109)
Conditions: active compounds read low; at 0.056 µM unless noted
In short: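 Test system – P. aeruginosa ATCC 15692 bacteria · Input – final OD600 0.0000005 inoculum · Medium – succinate M9 medium at pH 7.0 with iron chelator EDDHA · Incubation – 24-30 h growth at 37 °C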

Max activity, inactive:
COCCC(C#N)c1ccc(F)cc1 (centres undefined) -46.3% [at 0.5 µM], N#CC(c1ccc(Cl)cc1)c1ccccn1 (centres undefined) -55.2%, CCCCC(C#N)c1ccc(F)cc1 (centres undefined) -50.3% [at 1.5 µM], CCCCC(C#N)c1ccc(Cl)cc1 (centres undefined) -39.1% [at 0.16 µM], CCCCC(C#N)c1ccc(Cl)cn1 (centres undefined) -57.2%, N#CC(c1ccc(F)cc1)c1cccc(Cl)n1 (centres undefined) -43.2% [at 0.16 µM], COCCNC(C#N)c1ccc(Cl)cc1 (centres undefined) -29.7% [at 4.6 µM], CCCCC(C#N)c1ccccn1 (centres undefined) 1.07% [at 120 µM], Clc1ccc(C(c2cccc(Cl)n2)c2nn[nH]n2)cc1 (centres undefined) 10.4% [at 13.5 µM], COCCC(C#N)c1ccc(Cl)cc1 (centres undefined) -41.4%, CCCCC(C#N)c1ccc(F)cn1 (centres undefined) -30.6% [at 0.5 µM], CN(C)CCCC(C#N)c1ccc(Cl)cc1 (centres undefined) -33.4%, N#CC1c2ccc(Cl)cc2CCc2cccnc21 (centres undefined) -36.3% [at 4.6 µM], N#Cc1cccc(C(C#N)c2ccc(F)cc2)n1 (centres undefined) 19% [at 0.0195 µM]
